According to ChEMBL document CHEMBL3576866, “Discovery of a Cyclic Boronic Acid β-Lactamase Inhibitor (RPX7009) with Utility vs Class A Serine Carbapenemases” (J Med Chem, 2015):
Activity calls are given as the source filed them. No cut-off for these calls is given here.

Columns and labels:
Klebsiella pneumoniae [1] = assay: Inhibition of Klebsiella pneumoniae KP1084 SHV-11 assessed as biapenem MIC at 4 ug/ml by broth microdilution method
[2] = biological target: Beta lactamase TEM-1 (Klebsiella pneumoniae) (UniProt Q7B899); assay: Inhibition of Klebsiella pneumoniae KP1084 TEM-1 assessed as biapenem MIC at 4 ug/ml by broth microdilution method
Klebsiella pneumoniae [3] = assay: Inhibition of Klebsiella pneumoniae KP1087 KPC-2 assessed as biapenem MIC at 4 ug/ml by broth microdilution method
Klebsiella oxytoca [4] = assay: Inhibition of Klebsiella oxytoca KX1017 OXA-2 assessed as meropenem MIC at 4 ug/ml by broth microdilution method
[5] = biological target: Carbapenem-hydrolyzing beta-lactamase KPC (Klebsiella oxytoca) (UniProt Q848S6); assay: Inhibition of Klebsiella oxytoca KX1019 KPC-2 assessed as meropenem MIC at 4 ug/ml by broth microdilution method
Outline: (§1)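 CLSI broth microdilution (M07-A9, 2012) MIC of the carbapenem against clinical serine carbapenemase-producing strain, tested alone and with the inhibitor held at a fixed 4 μg/mL.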

[6] = biological target: Beta-lactamase TEM (Enterobacter cloacae) (UniProt Q6W9J1); assay: Inhibition of Enterobacter cloacae ECL1058 TEM-1 assessed as meropenem MIC at 4 ug/ml by broth microdilution method
[7] = biological target: Class A carbapenemase KPC-2 (Escherichia coli) (UniProt A8DS27); assay: Inhibition of Escherichia coli EC1007 KPC-3 assessed as meropenem MIC at 4 ug/ml by broth microdilution method
[8] = biological target: Beta lactamase TEM-1 (Klebsiella pneumoniae) (UniProt Q7B899); assay: Inhibition of Klebsiella pneumoniae KP1087 TEM-1 assessed as meropenem MIC at 4 ug/ml by broth microdilution method; outline: as §1
[9] = Cmax in rat at 300 mg/kg, iv administered as 0.5 hrs infusion by HPLC-MS method; format: ADME, organism-based; parameters: dose 300 mg/kg, route intravenous; conditions: in vivo
[10] = Clearance in rat at 300 mg/kg, iv administered as 0.5 hrs infusion by HPLC-MS method; format: ADME, organism-based; conditions: in vivo
[11] = AUC (0 to infinity) in rat at 1000 mg/kg, iv administered as 0.5 hrs infusion by HPLC-MS method; format: ADME, organism-based; parameters: dose 1000 mg/kg, route intravenous, time infinity; conditions: in vivo
[12] = Volume of distribution at steady state in human at 1 g administered as 3 hrs of infusion; format: ADME, organism-based; conditions: in vivo, iv, read-out: Vdss
Outline: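 Healthy volunteers received 3 h infusions. Plasma concentrations were fit to a noncompartmental model to derive steady-state volume of distribution at the 1 g dose.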

Klebsiella pneumoniae [13] = assay: Inhibition of Klebsiella pneumoniae KP1005 CTX-M-14 assessed as cefepime MIC at 4 ug/ml by broth microdilution method
[14] = biological target: Beta-lactamase (Enterobacter cloacae) (UniProt P05364); assay: Inhibition of Enterobacter cloacae ECL1061 AmpC assessed as cefepime MIC at 4 ug/ml by broth microdilution method
[15] = biological target: Beta-lactamase (Klebsiella pneumoniae) (UniProt Q93LQ9); assay: Inhibition of Klebsiella pneumoniae KP1083 KPC-3 assessed as biapenem MIC at 4 ug/ml by broth microdilution method; outline: as §1
Klebsiella pneumoniae [16] = assay: Inhibition of Klebsiella pneumoniae KP1087 SHV-11 assessed as ertapenem MIC at 4 ug/ml by broth microdilution method; outline: as §1
Klebsiella oxytoca [17] = assay: Inhibition of Klebsiella oxytoca KX1019 OXA-2 assessed as ertapenem MIC at 4 ug/ml by broth microdilution method
Klebsiella pneumoniae [18] = assay: Inhibition of Klebsiella pneumoniae KP1004 SHV-11 assessed as imipenem MIC at 4 ug/ml by broth microdilution method; outline: as §1
[19] = biological target: T1, Beta-lactamase SHV-1 (Klebsiella pneumoniae) (UniProt P0AD64); assay: Inhibition of Klebsiella pneumoniae KP1082 SHV-1 assessed as imipenem MIC at 4 ug/ml by broth microdilution method
T1 sequence (whole entry): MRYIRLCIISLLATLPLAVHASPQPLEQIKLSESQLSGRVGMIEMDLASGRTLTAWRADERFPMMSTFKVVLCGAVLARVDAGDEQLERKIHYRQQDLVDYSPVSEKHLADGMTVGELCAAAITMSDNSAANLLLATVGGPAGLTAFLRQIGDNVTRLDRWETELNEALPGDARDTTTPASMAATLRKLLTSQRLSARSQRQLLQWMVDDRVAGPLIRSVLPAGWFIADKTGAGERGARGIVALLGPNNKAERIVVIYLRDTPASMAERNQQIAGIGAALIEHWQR

Klebsiella oxytoca [20] = assay: Inhibition of Klebsiella oxytoca KX1017 SHV-30 assessed as ertapenem MIC at 4 ug/ml by broth microdilution method
Klebsiella pneumoniae [21] = assay: Inhibition of Klebsiella pneumoniae KP1087 KPC-2 assessed as imipenem MIC at 4 ug/ml by broth microdilution method
Outline: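 CLSI broth microdilution (M07-A9) against clinical K. pneumoniae strain KP1087 (KPC-2, CTX-M-15, SHV-11, TEM-1); carbapenem MIC (μg/mL) read with the inhibitor held at a fixed 4 μg/mL, alongside carbapenem alone.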

Enterobacter cloacae = assay: Inhibition of Enterobacter cloacae ECL1058 SHV-11 assessed as imipenem MIC at 4 ug/ml by broth microdilution method
[22] = biological target: Beta-lactamase TEM (Enterobacter cloacae) (UniProt Q6W9J1); assay: Inhibition of Enterobacter cloacae ECL1058 TEM-1 assessed as imipenem MIC at 4 ug/ml by broth microdilution method
Klebsiella oxytoca [23] = assay: Inhibition of Klebsiella oxytoca KX1017 OXA-2 assessed as imipenem MIC at 4 ug/ml by broth microdilution method
Klebsiella pneumoniae [24] = assay: Antibacterial activity against Klebsiella pneumoniae KP1004 by broth microdilution method; format: functional, organism-based
[25] = Inhibition of Escherichia coli recombinant SHV-12 assessed as substrate nitrocefin degradation preincubated for 10 mins followed by substrate addition measured every 10 secs for 10 mins by spectrophotometric analysis
Outline: (§2)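 β-Lactamases purified from overexpressing recombinant E. coli. Enzyme preincubated with inhibitor at varying concentrations for 10 min at room temperature in 50 mM Na phosphate pH 7.0, 0.1 mg/mL BSA. Then 50 μM nitrocefin (final) added and cleavage read at 490 nm every 10 s for 10 min. Ki derived by the Waley method.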

[26] = Inhibition of Escherichia coli recombinant CMY-2 assessed as substrate nitrocefin degradation preincubated for 10 mins followed by substrate addition measured every 10 secs for 10 mins by spectrophotometric analysis; outline: as §2
Escherichia coli = assay: Inhibition of Escherichia coli EC1009 TEM-10 assessed as cefepime MIC at 4 ug/ml by broth microdilution method
Outline: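 CLSI broth microdilution (M07-A9) against clinical strains expressing serine β-lactamases.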

[27] = biological target: Beta-lactamase (Enterobacter cloacae) (UniProt G8A3U3); assay: Inhibition of Enterobacter cloacae ECL1003 TEM assessed as cefepime MIC at 4 ug/ml by broth microdilution method

With O=C(O)C[C@@H]1CC[C@H](NC(=O)Cc2cccs2)B(O)O1 [VABORBACTAM] the MIC (Klebsiella pneumoniae [1]) was 0.25 µg/mL, the MIC [2] was 0.25 µg/mL and the MIC (Klebsiella pneumoniae [3]) was 0.25 µg/mL. For the same compound, the MIC (Klebsiella oxytoca [4]) was under 0.06 µg/mL, the MIC [5] was under 0.06 µg/mL and the MIC [6] was under 0.06 µg/mL. The MIC [7] was under 0.06 µg/mL, the MIC [8] was 1 µg/mL and the Cmax [9] was 735 µg/mL. For the same compound, the clearance [10] was 21 mL/min/kg, the AUC(0-inf) [11] was 1040 µg·h/mL and the Vd [12] was 21 L. For the same compound, the MIC (Klebsiella pneumoniae [13]) was 4 µg/mL, the MIC [14] was 2 µg/mL and the MIC [15] was under 0.06 µg/mL. The MIC (Klebsiella pneumoniae [16]) was 2 µg/mL, the MIC (Klebsiella oxytoca [17]) was 0.25 µg/mL and the MIC (Klebsiella pneumoniae [18]) was at most 0.06 µg/mL. The MIC [19] was 0.13 µg/mL, the MIC (Klebsiella oxytoca [20]) was 0.25 µg/mL and the MIC (Klebsiella pneumoniae [21]) was 0.25 µg/mL. For the same compound, the MIC (Enterobacter cloacae) was 0.25 µg/mL, the MIC [22] was 0.25 µg/mL and the MIC (Klebsiella oxytoca [23]) was 0.13 µg/mL. For the same compound, the Activity (Klebsiella pneumoniae [24]) was “inactive”, the Ki [25] was 29 nM and the Ki [26] was 99 nM. It also gave an MIC (Escherichia coli) of 4 µg/mL and an MIC [27] of 8 µg/mL.
